Assay results: ChEMBL document CHEMBL3098107, “Synthesis of novel 2-cyano substituted glycyrrhetinic acid derivatives as inhibitors of cancer cells growth and NO production in LPS-activated J-774 cells” (Bioorg Med Chem, 2014)

Tests used:
[1] = tested on: J774; experiment: Cytotoxicity against mouse J774 cells assessed as cell survival after 24 hrs by MTT assay; type: cell-based; details: J774, 24 h
How it was run: (§1)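 Cells in log phase, in DMEM with 10% heat-inactivated FBS, seeded in triplicate. After 24 h adherence, they were exposed to graded doses for 24 h, then to MTT for 3 h. Formazan was dissolved in DMSO and read at 570 nm. IC50 is the concentration giving 50% survival. Three independent experiments, mean ± SEM.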

[2] = tested on: J774; experiment: Antiinflammatory activity in mouse J774 cells assessed as inhibition of LPS-induced NO production after 24 hrs by Griess method; type: functional, cell-based; details: J774, 24 h
[3] = Cytotoxicity against human KB-3-1 cells assessed as cell survival after 24 hrs by MTT assay; type: functional, cell-based; details: KB 3-1, 24 h; how it was run: as §1
[4] = tested on: J774; experiment: Selectivity index, ratio of IC50 for mouse J774 cells to IC50 for human KB-3-1 cells; type: functional
How it was run: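 SI is the IC50 from the J-774 MTT assay divided by the IC50 from the KB-3-1 MTT assay, with both IC50 values from the 24 h assays.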

[5] = Solubility of the compound in DMSO; type: physicochemical

Row | Structure (SMILES) | IC50 [2] [µM] | solubility [5] | IC50 [1] [µM] | IC50 [3] [µM] | Ratio IC50 [4]
1 | COC(=O)[C@@]1(C)CC[C@]2(C)CC[C@]3(C)C(=CC(=O)[C@@H]4[C@@]5(C)CC[C@H](O)C(C)(C)[C@@H]5CC[C@]43C)[C@@H]2C1 | > 100 |  | > 100 | > 100 | 
2 | COC(=O)[C@@]1(C)CC[C@]2(C)CC[C@]3(C)C(=CC[C@@H]4[C@@]5(C)Cc6cnoc6C(C)(C)[C@@H]5CC[C@]43C)[C@@H]2C1 | 12.4 |  | > 100 | > 100 | 
3 | COC(=O)[C@@]1(C)CC[C@]2(C)CC[C@]3(C)[C@H](C(=O)C[C@@H]4[C@@]5(C)CC[C@H](O)C(C)(C)[C@@H]5CC[C@]43C)[C@@H]2C1 | 59.4 |  | 56.1 | 6.8 | 8.3
4 | COC(=O)[C@@]1(C)CC[C@]2(C)CC[C@]3(C)[C@H](C(=O)C[C@@H]4[C@@]5(C)CCC(=O)C(C)(C)[C@@H]5CC[C@]43C)[C@@H]2C1 | 23.4 |  | > 100 | 25.2 | >3.9
5 | COC(=O)[C@@]1(C)CC[C@]2(C)CC[C@]3(C)C(=CC[C@@H]4[C@@]5(C)C=C(C#N)C(=O)C(C)(C)[C@@H]5CC[C@]43C)[C@@H]2C1 |  | Insoluble |  |  | 
6 | COC(=O)[C@@]1(C)CC[C@]2(C)CC[C@]3(C)C(=CC[C@@H]4[C@@]5(C)CC[C@H](O)C(C)(C)[C@@H]5CC[C@]43C)[C@@H]2C1 |  | Insoluble |  |  | 
7 | COC(=O)[C@@]1(C)CC[C@]2(C)CC[C@]3(C)C(=CC[C@@H]4[C@@]5(C)CCC(=O)C(C)(C)[C@@H]5CC[C@]43C)[C@@H]2C1 |  | Insoluble |  |  | 
8 | COC(=O)[C@]1(C)C=C2C3=CC(=O)[C@@H]4[C@@]5(C)CC[C@H](O)C(C)(C)[C@@H]5CC[C@@]4(C)[C@]3(C)CC[C@@]2(C)CC1 | > 100 |  | > 100 |  | 
9 | COC(=O)[C@]1(C)C=C2C3=CC(=O)[C@@H]4[C@@]5(C)CCC(=O)C(C)(C)[C@@H]5CC[C@@]4(C)[C@]3(C)CC[C@@]2(C)CC1 | 16.3 |  | 20.1 |  | 
10 | COC(=O)[C@]1(C)C=C2C3=CC(=O)[C@@H]4[C@@]5(C)C/C(=C/O)C(=O)C(C)(C)[C@@H]5CC[C@@]4(C)[C@]3(C)CC[C@@]2(C)CC1 | 14.5 |  | 13.4 |  | 
11 | COc1ccc2c(c1)c(CC(=O)O)c(C)n2C(=O)c1ccc(Cl)cc1 [INDOMETHACIN] | 29.6 |  | > 100 |  | 

The next lines start with results.

Row | IC50 [2] [µM] | solubility [5] | Structure (SMILES) | IC50 [1] [µM] | IC50 [3] [µM] | Ratio IC50 [4]
12 | 0.11 |  | COC(=O)[C@@]1(C)CC[C@]2(C)CC[C@]3(C)[C@H](C(=O)C=C4[C@@]5(C)C=C(C#N)C(=O)C(C)(C)[C@@H]5CC[C@]43C)[C@@H]2C1 | 3.32 | 0.3 | 11
13 | 10.5 |  | COC(=O)[C@@]1(C)CC[C@]2(C)CC[C@]3(C)C(=CC[C@@H]4[C@@]5(C)C/C(=C\O)C(=O)C(C)(C)[C@@H]5CC[C@]43C)[C@@H]2C1 | > 100 | 40 | >2.5
14 | 8 |  | COC(=O)[C@@]1(C)CC[C@]2(C)CC[C@]3(C)C(=CC[C@@H]4[C@@]5(C)CC(C#N)=C(O)C(C)(C)[C@@H]5CC[C@]43C)[C@@H]2C1 | > 100 | 80 | >1.3
15 | 5.6 |  | COC(=O)[C@]1(C)C=C2C3=CC(=O)[C@@H]4[C@@]5(C)C=C(C#N)C(=O)C(C)(C)[C@@H]5CC[C@@]4(C)[C@]3(C)CC[C@@]2(C)CC1 | 7 | 4 | 1.8
16 | 2.8 |  | COC(=O)[C@@]1(C)CC[C@]2(C)CC[C@]3(C)[C@H](C(=O)C[C@@H]4[C@@]5(C)C=C(C#N)C(=O)C(C)(C)[C@@H]5CC[C@]43C)[C@@H]2C1 | > 100 | 5.5 | >18.2
17 | 2 |  | COC(=O)[C@@]1(C)CC[C@]2(C)CC[C@]3(C)C(=CC(=O)[C@@H]4[C@@]5(C)C=C(C#N)C(=O)C(C)(C)[C@@H]5CC[C@]43C)[C@@H]2C1 | > 100 | 20 | >5
